Bioassay records deposited in PubChem by Sanford-Burnham Center for Chemical Genomics.
Scp1 inh: blocks human Scp-1 phosphatase activity; Q9GZU7; Recombinant Scp1, phosphopeptide, malachite green phosphate absorbance; inhibition, % at 20 µM; 340,000 tested, 0.88% active; AID 493091;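 active means inhibition above about 50% at 20 µM, limit read from the data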
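Test system: SCP-1 phosphatase catalytic domain, residues 76-261; measured by: colorimetric phosphate reagent with accelerator and stabiliser, absorbance at 630 nm; timing: enzyme reaction 45 min at room temperature, colour 5 min, stabilisation 30 min; also added: Phosphorylated 17-residue peptide substrate; compound dosing: one concentration, 20 µM, with 1.0% DMSO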
LMPTP inh: blocks human LMPTP phosphatase; P24666; recombinant LMPTP-A, OMFP fluorogenic substrate, fluorescence intensity; inhibition, % at 20 µM; 360,000 tested, 0.22% active; AID 651560;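 active means compounds that cut the enzyme signal by at least half of the control window in the single-dose screen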
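Test system: LMPTP-A, protein tyrosine phosphatase of low molecular weight; Input: 0.625 nM enzyme; Incubation: 50 min dark incubation at room temperature; Signal: endpoint fluorescence intensity from OMFP dephosphorylation; Read-out basis: % inhibition versus control wells.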
STEP block: blocks human striatal-enriched tyrosine phosphatase; inhibition, % at 20 µM; recombinant STEP, OMFP fluorogenic substrate, fluorescence; 360,000 tested, 0.25% active; AID 588621; P54829;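 active means inhibition at 20 µM, scaled per plate between control wells, above about 37%, limit read from the data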
Target sequence (P54829 whole entry, looked up): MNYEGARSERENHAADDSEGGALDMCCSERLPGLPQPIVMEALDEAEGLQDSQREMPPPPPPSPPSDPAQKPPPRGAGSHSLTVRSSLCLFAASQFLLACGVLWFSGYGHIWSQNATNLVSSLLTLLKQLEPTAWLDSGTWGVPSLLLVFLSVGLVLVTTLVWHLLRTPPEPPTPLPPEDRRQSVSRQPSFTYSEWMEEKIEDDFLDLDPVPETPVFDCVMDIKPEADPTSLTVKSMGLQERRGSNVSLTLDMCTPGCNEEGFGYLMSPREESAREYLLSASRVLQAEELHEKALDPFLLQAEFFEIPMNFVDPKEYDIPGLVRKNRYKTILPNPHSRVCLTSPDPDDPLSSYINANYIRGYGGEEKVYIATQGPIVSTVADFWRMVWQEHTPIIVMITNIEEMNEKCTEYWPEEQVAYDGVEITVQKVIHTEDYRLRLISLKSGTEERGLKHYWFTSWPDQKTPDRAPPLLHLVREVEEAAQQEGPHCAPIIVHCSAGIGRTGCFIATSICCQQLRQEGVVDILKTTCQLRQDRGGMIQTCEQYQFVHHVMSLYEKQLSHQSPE
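Assay system: isolated STEP enzyme. Buffer or medium: pH 6.0 Bis-Tris with DTT and Tween 20. Also added: fluorogenic phosphatase substrate OMFP at 25 µM final. Dosing: 20 µM, 1% DMSO. Timing: 20 min reaction, room temperature, in the dark. Measured by: fluorescence intensity, excitation 480 nm, emission 540 nm. Evaluation: normalized % inhibition.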
DNMT1 inh: DNMT1 (human) enzyme inhibition; P26358; 360,000 tested, 0.83% active; AID 588458; inhibition (reported as % activation of signal), % at 10 µM; DNMT1 molecular beacon, Hinp1I cleavage, fluorescence; in the data active means inhibition above about 50%
SUMO1 PPI mod: modulators of human SUMO1-mediated protein-protein interactions; P63165; SUMO1 binding to a labelled peptide, TR-FRET, 1 h; inhibition, % at 20 µM; 360,000 tested, 0.33% active; AID 602429; in the data active means inhibition above about 37%
Target sequence (P63165 whole entry, looked up): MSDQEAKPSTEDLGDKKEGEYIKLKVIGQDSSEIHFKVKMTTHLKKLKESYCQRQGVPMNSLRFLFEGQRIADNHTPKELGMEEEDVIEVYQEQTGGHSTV
DNMT1 interf DR: beacon fluorescence artifact, dose response counter-screen; IC50, µM; shares compounds with DNMT1 inh; molecular beacon fluorescence, spectral interference counter-screen; 200 tested, under 10 active; AID 602382; call rule not given here
DNMT1 confirm: DNMT1 inhibition confirmation, single concentration; 2,300 tested, 8% active; inhibition, % at 10 µM; shares compounds with DNMT1 inh; DNMT1 molecular beacon HinP1I cleavage, fluorescence; AID 602385;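 active means average inhibition of at least 30% in the single-concentration confirmation test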
Beacon interf: shows spectral interference in the DNMT1 beacon assay. AID 602387. 2,300 tested, 1% active. DNMT1 molecular beacon spectral interference counterscreen, fluorescence 485/520. shares compounds with DNMT1 inh. activation (fluorescence interference), % at 10 µM;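 active means activation of at least 30% at 10 µM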;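 further: DNMT1 catalytic domain with a HinP1I cleavage step and a FAM/dabcyl DNA beacon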
Hits are given with their value; – = inactive; · = no result shown. Hits are enriched below; roughly 1.7% of the tested compounds scored in any of these assays.

SMILES	Scp1 inh	LMPTP inh	STEP block	DNMT1 inh	SUMO1 PPI mod	DNMT1 confirm	Beacon interf	others
Cc1nn(CCc2nc(-c3ccco3)cs2)c2[nH]c(=O)cc(C(F)(F)F)c12	–	–	–	61	–	–	–
CCOC(=O)c1ccc(NC(=O)c2ccccc2)cc1	–	–	–	–	–	·	·
CC1CCCCN1CCNC(=O)c1ccc2c(c1)N(Cc1cccc(Cl)c1)C(=O)c1ccccc1S2(=O)=O (stereo unspecified)	·	–	–	85.7	–	–	–
O=C(COC(=O)c1ccc(F)c(S(=O)(=O)N2CCOCC2)c1)NCc1ccc(Cl)cc1	–	–	–	–	–	·	·
COc1ccc(N2CCN(C(=O)CNC(=O)Cn3cnc4sc(C)c(C)c4c3=O)CC2)cc1	–	–	–	–	–	·	·
Cc1ccc(-c2nc(C(=O)NCCCN(C)C)cc3c2[nH]c2ccccc23)cc1	–	–	–	56.4	–	–	–
O=Cc1cn(-c2ccccc2)nc1-c1cc2c(ccc3ccccc32)oc1=O	–	–	–	53	–	–	–
COc1ccccc1-c1cccc(-c2nc(C(=O)N3CCCCC3)cc3c2[C@@H](CCO)N(S(=O)C(C)(C)C)C3)c1 (stereo partly specified)	·	–	–	–	–	·	·
Cc1nn(-c2ccccc2)c(Cl)c1/C=N/Nc1ccc(S(=O)(=O)Nc2ccccc2C(=O)O)cc1[N+](=O)[O-]	–	–	–	100	–	82	–	DNMT1 interf DR=–
OCCC1CN(Cc2ccccc2OC2CCCC2)CCN1Cc1ccsc1 (stereo unspecified)	–	–	–	–	–	·	·
Cc1ncc([N+](=O)[O-])n1CC(=O)Nc1ccc2c(c1)OCO2	–	–	–	–	–	·	·
Cc1cccc(C)c1NC(=O)C(c1cccc2ccccc12)n1c(=O)c(-c2cc3ccccc3[nH]2)nc2ccccc21 (stereo unspecified)	·	–	·	·	–	·	·
COc1ccccc1-c1cnc(C(O)c2c(C)cc(C)cc2C)[nH]1 (stereo unspecified)	·	–	–	–	–	·	·
NS(=O)(=O)c1ccc(CCNc2nc3c(-c4cccc(F)c4)nnn3c3ccccc23)cc1	–	–	–	72	–	–	–
C/C=C/C=C/C(=O)N1CC2(CC(c3cccc(NC(=O)CCCCC)c3)=NO2)C[C@H]1C(N)=O (stereo partly specified)	–	–	–	66	–	–	–
COc1ccc(-c2nc(N3CCN(C)CC3)sc2-c2ccc(OC)cc2)cc1	–	–	–	–	–	·	·
O=C(COC(=O)c1ccc(-c2nnc(-c3ccccc3)o2)cc1)c1ccccc1	–	–	–	53.8	–	–	–
COc1ccccc1C1=NC(c2ccc(F)cc2)N=C1C (stereo unspecified)	–	–	–	73.6	–	–	–
Cc1nn(-c2cccc(Cl)c2)c(Cl)c1/C=N/NC(=O)c1cccs1	–	–	–	72	–	–	–
O=C(c1ccccc1)c1ccc2nc(-c3ccco3)c(-c3ccco3)nc2c1	66	75	–	101	52	–	–
O=C(O)c1ccccc1/C=N/NC(=O)c1cc(-c2ccco2)nc2ccccc12	77	–	–	91	57	38	–	DNMT1 interf DR=–
CCCCNc1ccc(C(CC(N)=O)NC(=O)Cc2cccc3ccccc23)cc1[N+](=O)[O-] (stereo unspecified)	–	–	–	51.2	–	–	–
Cc1ccc(-n2cccc2/C=C2/C(=N)N3C(=NC2=O)SN=C3S(C)(=O)=O)cc1	–	–	–	76.3	–	–	–
CC1CCCCN1S(=O)(=O)c1ccc2[nH]c(=O)cc(C(=O)NCCCN3CCCCCC3)c2c1 (stereo unspecified)	–	–	–	–	–	·	·
CCCCCCCCN1C(=O)[C@H](CC(=O)NCc2ccc(OC)c(OC)c2)C[C@@]2(C(=O)OC)CCCCC=C12	·	–	·	·	–	·	·
SMILES	Scp1 inh	LMPTP inh	STEP block	DNMT1 inh	SUMO1 PPI mod	DNMT1 confirm	Beacon interf	others
Cc1cn([C@H]2C[C@H](O)[C@@H](CCC(=O)NCc3ccc(N(C)C)cc3)O2)c(=O)[nH]c1=O	·	–	–	–	–	·	·
O=c1oc(/C=C/c2ccco2)nc2sc3c(c12)CCC3	–	–	–	108	–	–	–
Cc1oc(-c2ccc(Cl)cc2)cc1-c1nn2c(-c3ccoc3C)nnc2s1	–	–	–	93	–	–	–
CCC1CCCCN1CCCNC(=O)CCCOc1cc(=O)n(C)c2ccccc12 (stereo unspecified)	–	–	–	–	–	·	·
COc1ccc(/C=C(\C#N)C(=O)NCc2ccccc2)cc1O	–	–	–	–	–	·	·
Cn1ncc(C(=O)N=S(C)(=O)c2ccccc2)c1[N+](=O)[O-] (stereo unspecified)	–	–	–	–	–	·	·
O=C1CC(=O)N(Cc2cccs2)C(=O)N1	–	–	–	–	–	·	·
O=C(C1=C(O)C(=O)N(c2nc3ccc(Cl)cc3s2)C1c1ccco1)c1ccco1 (stereo unspecified)	64	60	–	90	40	–	–
O=C(N/N=C/c1cc([N+](=O)[O-])ccc1O)c1ccc(COc2ccc3c(c2)CCC3)o1	81	69	90	72	–	–	–
COCC1=C(C(=O)OC)C(c2ccco2)n2ncnc2N1 (stereo unspecified)	–	–	–	–	–	·	·
COCCN1C(=O)CN(S(C)(=O)=O)CC1(C)C(=O)NC(C)C (stereo unspecified)	·	–	·	·	–	·	·
Cc1ccc2nc(/C(C#N)=C\c3ccc(Oc4ccc([N+](=O)[O-])cn4)cc3)[nH]c2c1	–	–	–	54	–	–	–
COc1cc(-c2nc(CN(C)C(C)c3ccncn3)c(C)o2)ccc1F (stereo unspecified)	–	–	–	–	–	·	·
O=c1oc2c(O)cccc2cc1-c1nc2ccccc2[nH]1	–	66.5	–	63.1	–	–	–
Fc1cc(F)c2nc(Nc3nc4cc5c(cc4s3)OCO5)sc2c1	–	–	–	72	83	–	–
O=C(Nc1ccc(N2CCN(c3ncccc3C(F)(F)F)CC2)nc1)c1cccs1	–	–	–	–	–	·	·
Cc1cc(C)c2oc(-c3ccc(C)c(NC(=S)NC(=O)c4cccs4)c3)nc2c1	–	–	–	51	–	–	–
O=C(CCCN1C(=O)/C(=C\c2ccccc2)SC1=S)Nc1ccc(O)cc1C(=O)O	–	–	–	–	–	·	·
C=CCC1NS(=O)(=O)OCC1C(C)C (stereo unspecified)	–	–	–	50.5	–	–	–
Cn1cc(/C=C(\C#N)C(=O)Nc2cccc([N+](=O)[O-])c2)c2ccccc21	–	–	–	60.7	–	–	–
CCN(CC)c1ccc2nc3c4ccccc4c(=O)cc-3oc2c1	–	·	·	·	·	·	·
